Activity calls are given as the source filed them. The calls are words filed in the database; no cut-off is given here.
What was measured:
Rattus norvegicus [1] = assay: Toxicity in rat assessed as pathological changes in liver at 150 mg/kg/day, po after 3 months by histomorphology; assay type: organism-based; parameters: route oral; conditions: in vivo
Outline: (§1)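 Rats, n = 7, given oral doses of 150 mg/kg/day for 3 months. Heart, liver, spleen, lung and kidney examined histologically for pathological change.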

Mus musculus [2] = assay: Induction of bone formation in SAMP6 mouse right femora assessed as trabecular bone volume percentage at 30 mg/kg/day, po measured after 3 months by bone histomorphometry; assay type: functional, Trabecula
Outline: (§2)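 SAMP6 mice, 5 months old, n = 5 per group (3 male, 2 female), randomized by initial BMD. Given compound in 0.5% methylcellulose by gavage daily for 3 months. Proximal third of the right femur fixed in 4% paraformaldehyde, cut as undecalcified sections, and scored by image analysis for histomorphometry.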

Rattus norvegicus [3] = assay: Toxicity in rat assessed as pathological changes in kidney at 150 mg/kg/day, po after 3 months by histomorphology; assay type: organism-based; parameters: route oral; conditions: in vivo; outline: as §1
Rattus norvegicus [4] = assay: Toxicity in rat assessed as pathological changes in spleen at 150 mg/kg/day, po after 3 months by histomorphology; assay type: organism-based; parameters: route oral; conditions: in vivo; outline: as §1
Rattus norvegicus [5] = assay: Induction of bone formation in ovariectomized rat assessed as decrease in trabecular resorption surface percentage at 15 mg/kg/day, po after 3 months; assay type: functional, organism-based; conditions: Trabecula
Outline: (§3)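 Female rats (205–235 g) randomized by body weight, n = 7 per group: sham, ovariectomized with vehicle, ovariectomized with raloxifene 5 mg/kg/day, and ovariectomized with compound at 7.5, 15 or 30 mg/kg/day. All dosing oral for 3 months. Undecalcified proximal tibia sections analysed by histomorphometry, with comparisons against the sham and ovariectomized groups.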

Rattus norvegicus [6] = assay: Prevention of bone loss in ovariectomized rat assessed as increase in number, thickness, area and connectivity of trabecula at 30 mg/kg/day, po after 3 months by histomorphometry Leica Qwin image analysis; assay type: functional, organism-based; outline: as §3
Mus musculus [7] = assay: Toxicity in SAMP6 mouse assessed as pathological changes in spleen at 30 mg/kg/day, po after 3 months by histomorphology; assay type: organism-based; parameters: route oral; conditions: in vivo
Outline: (§4)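 SAMP6 mice, n = 5 per group, dosed orally at 30 mg/kg/day in 0.5% methylcellulose for 3 months. Heart, liver, spleen, lung and kidney harvested, weighed and examined histologically. Organ/body weight indexes, body weight, and 24 h water and food intake (g/g body weight) compared with vehicle controls.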

Mus musculus [8] = assay: Induction of bone formation in SAMP6 mouse right femora assessed as trabecular formation surface percentage at 30 mg/kg/day, po measured after 3 months by bone histomorphometry; assay type: functional, Trabecula; outline: as §2
Rattus norvegicus [9] = assay: Induction of bone formation in ovariectomized rat assessed as decrease in trabecular resorption surface percentage at 30 mg/kg/day, po after 3 months; assay type: functional, organism-based; conditions: Trabecula; outline: as §3
Rattus norvegicus [10] = assay: Toxicity in rat assessed as pathological changes in heart at 150 mg/kg/day, po after 3 months by histomorphology; assay type: organism-based; parameters: route oral; conditions: in vivo; outline: as §1
Mus musculus [11] = assay: Induction of BMP2 expression in SAMP6 mouse osteoblast at 30 mg/kg/day, po after 3 months by immunohistochemical analysis; assay type: functional, organism-based
Outline: (§5)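 SAMP6 mice, 5 months old, male and female, n = 5 per group (3 male, 2 female). Dosed by gavage with compound suspended in 0.5% methylcellulose daily for 3 months; the vehicle group received methylcellulose only. Proximal third of the left femur fixed in 4% neutral paraformaldehyde for 24 h, decalcified in 10% EDTA at 4 °C for 4 weeks, then frozen-sectioned at 5 μm. Stained with rabbit polyclonal anti-BMP-2 and an alkaline phosphatase secondary. BMP-2-positive area was taken as a percentage of bone tissue area, averaged over five fields below the epiphyseal plate.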

Rattus norvegicus [12] = assay: Prevention of bone loss in ovariectomized rat assessed as increase in number, thickness, area and connectivity of trabecula at 15 mg/kg/day, po after 3 months by histomorphometry Leica Qwin image analysis; assay type: functional, organism-based; outline: as §3
Mus musculus [13] = assay: Toxicity in SAMP6 mouse assessed as pathological changes in heart at 30 mg/kg/day, po after 3 months by histomorphology; assay type: organism-based; parameters: route oral; conditions: in vivo; outline: as §4
Mus musculus [14] = assay: Toxicity in SAMP6 mouse assessed as change in 24 hrs food consumption at 30 mg/kg/day, po after 3 months; assay type: organism-based; parameters: route oral; conditions: in vivo; outline: as §4
Mus musculus [15] = assay: Toxicity in SAMP6 mouse assessed as change in 24 hrs water consumption at 30 mg/kg/day, po after 3 months; assay type: organism-based; parameters: route oral; conditions: in vivo; outline: as §4
Mus musculus [16] = assay: Induction of bone mineral density in SAMP6 mouse assessed as whole body BMD at 10 mg/kg/day, po measured after 1 month; assay type: functional, organism-based; conditions: 30 mg/kg, in the assay text read “30 mg/kg/day” for “10 mg/kg/day”
Outline: (§6)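 SAMP6 mice, 5 months old, n = 5 per group, given compound in 0.5% methylcellulose by gavage daily. Dual-energy X-ray absorptiometry under pentobarbital anaesthesia (50 mg/kg ip), animals prone, at 0, 4, 8 and 12 weeks of treatment. Regions of interest were whole body, spine and left hind leg.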

Mus musculus [17] = assay: Induction of bone formation in SAMP6 mouse right femora assessed as average osteoid width at 30 mg/kg/day, po measured after 3 months by bone histomorphometry; assay type: functional; outline: as §2
Mus musculus [18] = assay: Induction of BMP2 expression in SAMP6 mouse bone marrow stroma at 30 mg/kg/day, po after 3 months by immunohistochemical analysis; assay type: functional, organism-based; outline: as §5
Mus musculus [19] = assay: Induction of bone mineral density in SAMP6 mouse assessed as spine BMD at 30 mg/kg/day, po measured first 2 months; assay type: functional, organism-based; outline: as §6
Rattus norvegicus [20] = assay: Induction of bone formation in ovariectomized rat assessed as decrease in trabecular resorption surface percentage at 7.5 mg/kg/day, po after 3 months; assay type: functional, organism-based; conditions: Trabecula; outline: as §3
[21] = Toxicity in po dosed Kunming mouse assessed as mortality treated for 3 days measured after 17 days; assay type: organism-based; conditions: in vivo
Outline: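 Male and female Kunming mice (18-21 g), six per group (three males, three females), were dosed orally at 500 or 700 (mg/kg)/day for 3 days. They were closely watched for deaths over the 3 dosing days and the following 14 days (17 days in total).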

Mus musculus [22] = assay: Induction of bone mineral density in SAMP6 mouse assessed as left hind leg BMD at 30 mg/kg/day, po measured after 3 months; assay type: functional; outline: as §6
Mus musculus [23] = assay: Induction of bone mineral density in SAMP6 mouse assessed as whole body BMD at 30 mg/kg/day, po measured after 3 months; assay type: functional; outline: as §6
Mus musculus [24] = assay: Induction of bone formation in SAMP6 mouse right femora assessed as trabecular resorption surface percentage at 30 mg/kg/day, po measured after 3 months by bone histomorphometry; assay type: functional, Trabecula; outline: as §2
Rattus norvegicus [25] = assay: Induction of bone formation in ovariectomized rat assessed as increase in trabecular bone volume percentage at 30 mg/kg/day, po after 3 months; assay type: functional, organism-based; conditions: Trabecula; outline: as §3
Mus musculus [26] = assay: Induction of BMP2 expression in SAMP6 mouse cartilage cells at 30 mg/kg/day, po after 3 months by immunohistochemical analysis; assay type: functional, organism-based; outline: as §5
Mus musculus [27] = assay: Induction of bone mineral density in SAMP6 mouse assessed as whole body BMD at 30 mg/kg/day, po measured after 2 months
Mus musculus [28] = assay: Toxicity in SAMP6 mouse assessed as increase in body weight at 30 mg/kg/day, po after 3 months; assay type: organism-based; parameters: route oral; conditions: in vivo; outline: as §4
[29] = Toxicity in ip dosed Kunming mouse assessed as mortality treated for 3 days measured after 17 days; assay type: organism-based; conditions: in vivo
Mus musculus [30] = assay: Toxicity in SAMP6 mouse assessed as pathological changes in kidney at 30 mg/kg/day, po after 3 months by histomorphology; assay type: organism-based; parameters: route oral; conditions: in vivo; outline: as §4

CC(=O)c1cc2ccccc2s1
Activity (Rattus norvegicus [1]): Non-toxic
Activity (Mus musculus [2]): 4.95%
Activity (Rattus norvegicus [3]): Non-toxic
Activity (Rattus norvegicus [4]): Non-toxic
Activity (Rattus norvegicus [5]): Active
Activity (Rattus norvegicus [6]): Active
Activity (Mus musculus [7]): Non-toxic
Activity (Mus musculus [8]): 5.89%
Activity (Rattus norvegicus [9]): Active
Activity (Rattus norvegicus [10]): Non-toxic
Activity (Mus musculus [11]): Active
Activity (Rattus norvegicus [12]): Active
Activity (Mus musculus [13]): Non-toxic
Activity (Mus musculus [14]): Non-toxic
Activity (Mus musculus [15]): Non-toxic
Activity (Mus musculus [16]): Active
Activity (Mus musculus [17]): 5.55 µm
Activity (Mus musculus [18]): Active
Activity (Mus musculus [19]): Active
Activity (Rattus norvegicus [20]): Active
LD50 at 408 h [21]: > 5000 mg/kg
Activity (Mus musculus [22]): 0.05 g/cm2
Activity (Mus musculus [23]): 0.068 g/cm2
Activity (Mus musculus [24]): 7.09%
Activity (Rattus norvegicus [25]): Active
Activity (Mus musculus [26]): inactive
Activity (Mus musculus [27]): Active
Activity (Mus musculus [28]): Non-toxic
LD50 at 408 h [29]: > 1580 mg/kg
Activity (Mus musculus [30]): Non-toxic

From ChEMBL document CHEMBL1156262, “Substituted benzothiophene or benzofuran derivatives as a novel class of bone morphogenetic protein-2 up-regulators: synthesis, structure-activity relationships, and preventive bone loss efficacies in senescence accelerated mice (SAMP6) and ovariectomized rats” (J Med Chem, 2010)
